Results from ChEMBL document CHEMBL3352261, “Discovery of inhibitors of the mitotic kinase TTK based on N-(3-(3-sulfamoylphenyl)-1H-indazol-5-yl)-acetamides and carboxamides” (Bioorg Med Chem, 2014).

Legend:
Cytochrome P450 2C19 = Cytochrome P450 2C19 (Homo sapiens, UniProt P33261); experiment: Inhibition of CYP2C19 in supersomes (unknown origin) using MFC as substrate after 30 mins; type: ADME
[1] = biological target: Serine/threonine-protein kinase PLK2 (Homo sapiens, UniProt Q9NYY3); experiment: Inhibition of PLK2 (unknown origin) by FRET-based homogenous assay
Serine/threonine-protein kinase PLK2, sequence (Q9NYY3 whole entry): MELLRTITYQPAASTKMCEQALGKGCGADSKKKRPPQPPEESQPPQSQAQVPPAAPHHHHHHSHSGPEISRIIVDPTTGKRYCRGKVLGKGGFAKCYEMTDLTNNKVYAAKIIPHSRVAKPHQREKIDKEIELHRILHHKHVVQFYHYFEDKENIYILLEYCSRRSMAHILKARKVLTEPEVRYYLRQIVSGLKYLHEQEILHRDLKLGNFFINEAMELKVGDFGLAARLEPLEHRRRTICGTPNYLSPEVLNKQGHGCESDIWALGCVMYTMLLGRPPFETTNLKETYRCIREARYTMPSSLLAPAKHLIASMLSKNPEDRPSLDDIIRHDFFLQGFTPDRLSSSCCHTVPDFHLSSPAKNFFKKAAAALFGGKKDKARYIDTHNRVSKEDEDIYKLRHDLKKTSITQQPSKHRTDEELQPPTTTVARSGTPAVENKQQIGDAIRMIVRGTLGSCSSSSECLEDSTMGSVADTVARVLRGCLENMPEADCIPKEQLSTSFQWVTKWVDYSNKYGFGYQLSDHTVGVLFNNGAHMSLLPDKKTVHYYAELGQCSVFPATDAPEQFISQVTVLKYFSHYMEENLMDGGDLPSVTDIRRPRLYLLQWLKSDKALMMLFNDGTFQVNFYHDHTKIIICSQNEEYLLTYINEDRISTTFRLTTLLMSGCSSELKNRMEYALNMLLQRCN

[2] = biological target: Serine/threonine-protein kinase PLK1 (Homo sapiens, UniProt P53350); experiment: Inhibition of PLK1 (unknown origin) by FRET-based homogenous assay
Serine/threonine-protein kinase PLK1, sequence (P53350 whole entry): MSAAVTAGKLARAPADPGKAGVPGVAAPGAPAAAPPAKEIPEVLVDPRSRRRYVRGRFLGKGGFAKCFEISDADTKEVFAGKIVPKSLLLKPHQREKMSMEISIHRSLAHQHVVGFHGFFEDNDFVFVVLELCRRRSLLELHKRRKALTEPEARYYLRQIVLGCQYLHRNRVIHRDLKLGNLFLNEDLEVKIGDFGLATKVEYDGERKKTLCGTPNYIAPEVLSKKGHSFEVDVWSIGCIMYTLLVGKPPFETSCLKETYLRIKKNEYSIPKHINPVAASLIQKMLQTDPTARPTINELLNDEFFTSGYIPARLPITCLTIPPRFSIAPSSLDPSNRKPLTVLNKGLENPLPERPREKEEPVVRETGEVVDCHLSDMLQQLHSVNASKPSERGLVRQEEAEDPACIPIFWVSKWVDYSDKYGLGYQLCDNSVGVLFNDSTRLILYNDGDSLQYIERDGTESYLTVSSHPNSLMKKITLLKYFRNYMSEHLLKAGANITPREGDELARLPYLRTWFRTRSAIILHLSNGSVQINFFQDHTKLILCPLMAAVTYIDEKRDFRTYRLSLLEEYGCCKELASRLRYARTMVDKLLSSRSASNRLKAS

Cytochrome P450 2D6 = Cytochrome P450 2D6 (Homo sapiens, UniProt P10635); experiment: Inhibition of CYP2D6 in supersomes (unknown origin) using AMMC as substrate after 30 mins; type: ADME
Cytochrome P450 2D6, sequence (P10635 whole entry): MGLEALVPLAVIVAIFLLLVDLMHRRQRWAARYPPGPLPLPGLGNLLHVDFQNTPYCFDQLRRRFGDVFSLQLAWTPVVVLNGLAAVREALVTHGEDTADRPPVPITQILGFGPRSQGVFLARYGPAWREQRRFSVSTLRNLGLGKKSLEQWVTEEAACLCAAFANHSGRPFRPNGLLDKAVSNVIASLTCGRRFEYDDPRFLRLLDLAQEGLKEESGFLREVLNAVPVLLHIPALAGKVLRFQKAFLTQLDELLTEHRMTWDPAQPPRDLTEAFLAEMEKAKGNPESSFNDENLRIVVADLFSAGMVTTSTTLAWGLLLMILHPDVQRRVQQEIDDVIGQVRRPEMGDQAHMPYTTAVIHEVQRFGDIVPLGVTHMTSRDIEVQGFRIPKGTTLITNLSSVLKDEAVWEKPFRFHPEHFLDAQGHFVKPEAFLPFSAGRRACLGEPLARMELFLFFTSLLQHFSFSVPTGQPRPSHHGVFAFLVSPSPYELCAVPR

Cytochrome P450 1A2 = biological target: T1, Cytochrome P450 1A2 (Homo sapiens, UniProt P05177); experiment: Inhibition of CYP1A2 in supersomes (unknown origin) using CEC as substrate after 30 mins; type: ADME
T1 sequence (P05177 whole entry): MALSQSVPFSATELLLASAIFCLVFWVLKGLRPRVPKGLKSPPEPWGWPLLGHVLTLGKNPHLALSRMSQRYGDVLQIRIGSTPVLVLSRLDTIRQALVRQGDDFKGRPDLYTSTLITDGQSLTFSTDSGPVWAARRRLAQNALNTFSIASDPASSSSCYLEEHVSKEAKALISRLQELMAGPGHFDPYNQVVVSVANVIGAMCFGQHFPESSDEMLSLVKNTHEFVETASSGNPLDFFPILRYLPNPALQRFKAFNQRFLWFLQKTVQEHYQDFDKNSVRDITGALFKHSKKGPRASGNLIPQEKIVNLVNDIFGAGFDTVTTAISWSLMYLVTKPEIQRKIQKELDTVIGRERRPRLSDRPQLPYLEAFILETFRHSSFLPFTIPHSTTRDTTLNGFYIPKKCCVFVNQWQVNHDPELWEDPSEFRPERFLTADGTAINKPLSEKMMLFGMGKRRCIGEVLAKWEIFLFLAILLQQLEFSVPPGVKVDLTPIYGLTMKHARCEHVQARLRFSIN

[3] = biological target: Serine/threonine-protein kinase PLK3 (Homo sapiens, UniProt Q9H4B4); experiment: Inhibition of PLK3 (unknown origin) by FRET-based homogenous assay
Serine/threonine-protein kinase PLK3, sequence (Q9H4B4 whole entry): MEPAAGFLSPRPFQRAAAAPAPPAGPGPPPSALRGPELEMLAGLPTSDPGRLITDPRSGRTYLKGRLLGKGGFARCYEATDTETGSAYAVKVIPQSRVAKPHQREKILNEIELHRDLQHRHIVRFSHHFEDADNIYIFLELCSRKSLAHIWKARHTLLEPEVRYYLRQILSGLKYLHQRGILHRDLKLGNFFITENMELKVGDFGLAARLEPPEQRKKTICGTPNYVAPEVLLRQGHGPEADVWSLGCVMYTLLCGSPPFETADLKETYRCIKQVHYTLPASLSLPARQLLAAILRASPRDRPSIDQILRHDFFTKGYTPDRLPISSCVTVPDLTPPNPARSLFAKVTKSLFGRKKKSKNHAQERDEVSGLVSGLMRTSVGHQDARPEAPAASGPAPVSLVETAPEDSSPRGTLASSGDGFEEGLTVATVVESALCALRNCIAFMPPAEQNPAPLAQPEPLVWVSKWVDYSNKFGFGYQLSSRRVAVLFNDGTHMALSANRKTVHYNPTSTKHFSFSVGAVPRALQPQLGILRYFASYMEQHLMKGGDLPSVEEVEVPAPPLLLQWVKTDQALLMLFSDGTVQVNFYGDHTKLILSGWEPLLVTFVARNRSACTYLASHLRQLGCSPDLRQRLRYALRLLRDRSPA

[4] = AUC in SCID mouse at 25 mg/kg, ip; type: ADME, organism-based; design: dose 25 mg/kg, route intraperitoneal; conditions: plasma
Summary of the method: (§1)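 Mice were dosed at 25 mg/kg by the IP or the PO route. Drug levels were measured in plasma, and Cmax (µg/mL) and AUC (µg h/mL) were derived for each route.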

Mus musculus [5] = experiment: Toxicity in SCID mouse assessed as body weight loss at 12.5 mg/kg, ip qd for 18 days; type: organism-based; design: dose 12.5 mg/kg, route intraperitoneal; conditions: in vivo, 432 h
Summary of the method: (§2)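 Mice bore HCT116 tumour xenografts. Arms were dosed IP at 12.5 or 25 mg/kg QD, or at 12.5 mg/kg BID. The reference arm received 5-fluorouracil IP at 15 mg/kg daily. Tumour volume was compared with a negative control group to give percent tumour growth inhibition. Body weight was monitored in all arms.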

HCT-116 = experiment: Antitumor activity against human HCT116 cells xenografted in SCID mouse assessed as tumor growth inhibition administered ip qd for 18 days; type: functional, organism-based; summary of the method: as §2
[6] = Antitumor activity against human HCT116 cells xenografted in SCID mouse assessed as tumor growth inhibition at 12.5 mg/kg, ip bid for 18 days; type: functional; conditions: HCT-116, ip, 432 h, route intraperitoneal, read-out: TGI; summary of the method: as §2
Mus musculus [7] = experiment: Toxicity in SCID mouse assessed as body weight loss at 15 mg/kg, ip qd for 5 days; type: organism-based; design: dose 15 mg/kg, route intraperitoneal; conditions: in vivo, 120 h; summary of the method: as §2
[8] = Antitumor activity against human HCT116 cells xenografted in SCID mouse assessed as tumor growth inhibition at 25 mg/kg, ip qd for 18 days; type: functional; conditions: HCT-116, ip, 432 h, route intraperitoneal, read-out: TGI; summary of the method: as §2
Mus musculus [9] = experiment: Toxicity in SCID mouse assessed as mortality at 25 mg/kg, ip bid for 18 days; type: organism-based; design: dose 25 mg/kg, route intraperitoneal; conditions: in vivo, 432 h
Mus musculus [10] = experiment: Toxicity in SCID mouse assessed as body weight loss at 12.5 mg/kg, ip bid for 18 days; type: organism-based; design: dose 12.5 mg/kg, route intraperitoneal; conditions: in vivo, 432 h; summary of the method: as §2
[11] = Cmax in SCID mouse at 25 mg/kg, ip; type: ADME, organism-based; design: dose 25 mg/kg, route intraperitoneal; conditions: in vivo; summary of the method: as §1
[12] = Antitumor activity against human HCT116 cells xenografted in SCID mouse assessed as tumor growth inhibition at 12.5 mg/kg, ip qd for 18 days; type: functional; conditions: HCT-116, ip, 432 h, route intraperitoneal, read-out: TGI; summary of the method: as §2
[13] = Cmax in SCID mouse at 25 mg/kg, po; type: ADME, organism-based; design: dose 25 mg/kg, route oral; conditions: in vivo; summary of the method: as §1
[14] = AUC in SCID mouse at 25 mg/kg, po; type: ADME, organism-based; design: dose 25 mg/kg, route oral; conditions: plasma; summary of the method: as §1

Cytochrome P450 2C19, sequence (P33261 whole entry): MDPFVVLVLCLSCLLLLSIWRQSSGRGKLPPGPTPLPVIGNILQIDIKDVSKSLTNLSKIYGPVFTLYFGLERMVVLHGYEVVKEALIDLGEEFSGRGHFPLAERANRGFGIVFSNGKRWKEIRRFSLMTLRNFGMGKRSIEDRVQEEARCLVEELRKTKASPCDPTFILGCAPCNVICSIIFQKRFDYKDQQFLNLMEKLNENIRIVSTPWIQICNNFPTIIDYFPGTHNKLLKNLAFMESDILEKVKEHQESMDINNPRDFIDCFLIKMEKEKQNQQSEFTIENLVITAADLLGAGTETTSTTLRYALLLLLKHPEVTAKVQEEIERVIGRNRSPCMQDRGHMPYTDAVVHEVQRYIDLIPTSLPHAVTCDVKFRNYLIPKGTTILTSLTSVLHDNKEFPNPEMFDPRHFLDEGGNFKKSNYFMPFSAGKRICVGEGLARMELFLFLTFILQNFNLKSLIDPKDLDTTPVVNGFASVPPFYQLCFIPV

IC50 [1] [µM] | IC50 [3] [µM] | Compound | IC50 (Cytochrome P450 2C19) [µM] | IC50 [2] [µM] | IC50 (Cytochrome P450 2D6) [µM] | IC50 (Cytochrome P450 1A2) [µM] | AUC [4] [ng·h/mL] | Activity (Mus musculus [5]) | TGI (HCT-116) | inhibition in vivo at 12.5 mg/kg [6] [%] | Activity (Mus musculus [7]) | inhibition in vivo at 25 mg/kg [8] [%] | Activity (Mus musculus [9]) | Activity (Mus musculus [10]) | Cmax [11] [ng/mL] | inhibition in vivo at 12.5 mg/kg [12] [%] | Cmax [13] [ng/mL] | AUC [14] [ng·h/mL]
10 | > 50 | NS(=O)(=O)c1cccc(-c2n[nH]c3ccc(NC(=O)C(c4ccsc4)N4CCCC4)cc23)c1 (racemic) | 5.3 | > 50 | 10 | > 10 | – | – | – | – | – | – | – | – | – | – | – | –
– | – | CCc1ccccc1C(C(=O)Nc1ccc2[nH]nc(-c3cccc(S(N)(=O)=O)c3)c2c1)N(C)C (racemic) | 2.3 | > 50 | 5 | > 10 | 3000 | Non-toxic | Dose-dependent effect | 46 | Non-toxic | 66 | Toxic | Non-toxic | 4800 | 10 | 130 | 140
